Test results from ChEMBL document CHEMBL1144783, “Novel bisbenzimidazoles with antileishmanial effectiveness” (Bioorg Med Chem Lett, 2008).

Legend:
Leishmania donovani = assay: Antileishmanial activity against Leishmania donovani by Alamar blue assay; format: functional, organism-based
Method in brief: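 L. donovani promastigotes at 2×10^6 cells/ml, 96-well format. Compounds dissolved in DMSO (2 mg ml⁻¹ stock), diluted in culture medium to final concentrations; matching DMSO dilutions as controls. Incubation 72 h at 26 °C; growth read by Alamar blue.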

[1] = test system: Trypanosoma brucei rhodesiense; assay: […] rhodesiense STIB 900 after 3 days; format: functional, organism-based; settings: STIB 900, 72 h
Method in brief: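 Bloodstream-form trypomastigotes, 8×10^3 per well in 100 μl medium, 96-well plates. Incubated 3 days, then resazurin added and fluorescence read after a further 24 h at 37 °C to gauge parasite growth. IC50 reported.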

Pneumocystis carinii = assay: Antileishmanial activity against Pneumocystis carinii; format: functional, organism-based
Vero = assay: Cytotoxicity against african green monkey Vero cells by neutral red assay; format: cell-based; settings: Chlorocebus sabaeus

Compound	IC50 (Leishmania donovani)	IC90 (Leishmania donovani)	IC50 [1]	IC50 (Pneumocystis carinii)	IC50 (Vero)
c1ccc2[nH]c(-c3ccc(OCCCCCCCOc4ccc(-c5nc6ccccc6[nH]5)cc4)cc3)nc2c1	13.6 µM	56.2 µM	> 60 µM	> 100 µM	46.1 µM
c1ccc2[nH]c(-c3ccc(OCCCCCCOc4ccc(-c5nc6ccccc6[nH]5)cc4)cc3)nc2c1	11.8 µM	53.8 µM	> 60 µM	> 100 µM	27.9 µM
c1ccc2[nH]c(-c3ccc(OCCCCCOc4ccc(-c5nc6ccccc6[nH]5)cc4)cc3)nc2c1	1.4 µM	3.1 µM	> 60 µM	54.1 µM	28.7 µM
c1cc(OCCCCCOc2cccc(-c3nc4ccccc4[nH]3)c2)cc(-c2nc3ccccc3[nH]2)c1	10.3 µM	45.1 µM	0.85 µM	5.2 µM	12.3 µM
c1ccc2[nH]c(-c3ccc(OCCCOc4ccc(-c5nc6ccccc6[nH]5)cc4)cc3)nc2c1	1.5 µM	3.3 µM	> 60 µM	10.2 µM	27.2 µM
c1ccc2[nH]c(-c3ccc(OCCCCOc4ccc(-c5nc6ccccc6[nH]5)cc4)cc3)nc2c1	4.9 µM	12.9 µM	> 60 µM	169 µM	> 100 µM
N=C(N)c1ccc(OCCCCCOc2ccc(C(=N)N)cc2)cc1 [PENTAMIDINE]	–	9.8 µM	0.05 µM	–	> 100 µM
